PostGolgi ctrl: growth inhibition of yeast control strain, primary screen, counter-screen for post-Golgi transport modulator project. hit rate 5% among 98,000. efflux-deficient yeast background strain, growth absorbance A615, 16 h. inhibition, % at 10 µM
Ecoli tolC: growth inhibitors of E. coli tolC mutant, primary screen, strain BW25113 ΔtolC::kan, 384-well; OD615; growth inhibition, % at 10 µM (by protocol); hit rate 2.2% among 65,000;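 active = growth inhibition at or above a cutoff equal to the mean over every tested compound plus 3 SD, cut at about 60% in these data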;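 note: growth measured after 20 h incubation at 37 °C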
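Material: E. coli BW25113 ΔtolC::kan, tolC deletion mutant strain. Measure: percent growth inhibition. Schedule: 37 °C, 20 h exposure. Doses: single-point testing at 10 µM. Signal: A615 absorbance measurement. Buffer or medium: kanamycin-containing LB broth (50 µg/mL).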
Ecoli WT expand: growth inhibitors of wild-type E. coli, primary screen, strain BW25113, expanded library, OD600; AID 710, 2007; growth inhibition, % at 100 µM; hit rate 0.15% among 98,000; OD600 absorbance;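 active = growth inhibition above about 50% at one test dose, limit read from the data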;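 note: growth measured after 20 h incubation at 37 °C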
PostGolgi yeast: phenotypic screen on post-Golgi transport, primary screen | post-Golgi transport phenotypic cell assay | inhibition, % at 10 µM | hit rate 0.9% among 98,000 | AID 739, 2007;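 note: yeast cells grown in 1536-well plates; yeast grown about 18 h at 30C before absorbance read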
* hit, by the source's call; / = no result shown. Compounds with a hit are over-represented: about 6.3% of the library has one in this group of screens. Cut-off read from the data, not from the text of the source, unless noted: active = inhibition above about 30%; inactive = the rest.

SMILES	PostGolgi ctrl	Ecoli tolC	Ecoli WT expand	PostGolgi yeast
O=C(CSc1nnc(CNC(=O)c2ccccc2F)o1)c1ccccc1	-2	-2	9	-5
O=C(Oc1ccc([N+](=O)[O-])cc1)c1cc(-c2ccccc2)nc2ccccc12	42*	/	-6	13
COC(=O)c1cc2cc(NS(=O)(=O)c3ccc(C)cc3)ccc2s1	52*	/	-5	-11
S=C1N(c2ccccc2)C(c2cccc3ccccc23)N2CCCN12 (stereo unspecified)	9	/	-2	-4
CCOc1ccccc1Nc1nc(N)nc(CSc2nccc(C)n2)n1	17	2	2	16
COC(=O)c1nnn(-c2nonc2N)c1CSc1nc2ccccc2s1	60*	10	0	5
NS(=O)(=O)c1ccc(CCNC2CC(=O)N(Cc3ccccc3)C2=O)cc1 (stereo unspecified)	32*	-13	-4	-3
Cc1ccc(Cn2ccc(=O)c(OCc3ccccc3)c2C)cc1	9	/	9	-6
COc1ccccc1C(=O)N(Cc1nc(-c2ccc(Cl)cc2)no1)C(C)C	32*	20	-1	2
CCn1c(Cc2ccc(OC)cc2)nnc1SCC(=O)NC1CCCCC1	31*	-4	-4	7
Cc1cc(N2CCOCC2)n2ncc(-c3ccccc3)c2n1	26	/	-3	0
O=[N+]([O-])c1cccc(Cl)c1NCCNS(=O)(=O)c1ccccc1	0	/	11	-1
Cc1cc(C)cc(OCC(=O)Nc2ccc(N3CCN(C(=O)c4ccco4)CC3)cc2)c1	-2	/	-1	-2
c1ccc(-c2oc3ncnc(NCCCN4CCOCC4)c3c2-c2ccccc2)cc1	67*	29	11	15
COC(=O)c1ccccc1NC(=O)c1ccc(-c2cccc(Cl)c2)o1	8	/	-12	-2
CCn1cc(C(=O)NC2CCCCCC2)c2cc(OC)c(OC)cc2c1=O	2	-7	-6	0
O=C(Nc1cccc(-c2nc3ncccc3o2)c1)c1cc2ccccc2o1	35*	11	-11	11
Cc1ccc2[nH]c3c(N4CCOCC4)ncnc3c2c1	6	15	11	-2
CCOC(=O)c1[nH]c2ccc(F)cc2c1NC(=O)CN1CCN(C/C=C/c2ccccc2)CC1	12	98*	0	-3
CC1(C)CC(=O)C(C(=S)Nc2ccccc2)=C(NCCN2CCOCC2)C1	17	/	1	-5
O=C(CCSc1ccccc1)NCCN1CCOCC1	39*	-13	9	-4
Cc1cccc(NC(=O)c2cc(NC(=O)C3CC=CCC3C(=O)O)ccc2N2CCOCC2)c1 (stereo unspecified)	14	9	4	1
COc1cc(/C=C(\C#N)c2nc3c(s2)CCCC3)ccc1O	56*	/	-2	5
O=C(Nc1ccccc1C(=O)NC(Cc1ccccc1)C(=O)NC1CCCCCC1)c1ccccc1 (stereo unspecified)	12	/	-11	2
CCCC(=O)N1CCN(c2ccc(NC(=O)c3cc4ccccc4o3)cc2Cl)CC1	50*	50	-6	86*
SMILES	PostGolgi ctrl	Ecoli tolC	Ecoli WT expand	PostGolgi yeast
c1ccc(-c2nnc3sc(-c4ccncc4)nn23)cc1	11	-14	2	-4
Fc1cccc2sc(Nc3nnc(-c4ccco4)o3)nc12	24	99*	-6	5
O=C(/C=C/c1cccnc1)c1ccc(NC(=O)c2cccc(Br)c2)cc1	40*	/	0	-5
O=C(CSc1ncn(-c2ccccc2)n1)Nc1nc2c(s1)CCCC2	46*	61*	-4	-2
Cc1ccc(C)c(OCCOCCN2CCOCC2)c1	-1	-5	6	2
O=C(Nc1ccc(OCC(F)(F)C(F)F)c(C(F)(F)F)c1)c1ccccc1O	85*	/	-2	25
CC(C)(Oc1ccc(Cl)cc1)C(=O)N1CCN(c2ccccn2)CC1	50*	47	-1	1
CCOc1cc(NC(=O)c2ccco2)c(OCC)cc1NC(=O)COc1ccccc1C	/	-6	/	/
CC(c1ccco1)N(C(=O)c1ccc(Cl)s1)c1ccccn1 (stereo unspecified)	/	3	/	/
CC(=O)c1c(N2CCN(C)CC2)[nH]c(-c2ccccc2)nc1=S	8	/	4	-3
COc1ccccc1NC(=O)N(Cc1ccccc1)C1=NCC(C)S1 (stereo unspecified)	28	24	5	7
COc1ccccc1NC(=O)N(CCN(C)C)Cc1cc2cc(C)ccc2[nH]c1=O	-2	-3	-7	2
CN1C(=O)C2(Oc3ccccc3C3CC(c4ccccc4)=NN32)c2ccccc21 (stereo unspecified)	51*	/	-11	-6
Cc1ccc(S(=O)(=O)Nc2cc(C(=O)Nc3cc(C)cc(C)c3)ccc2Cl)cc1	37*	/	-3	-1
CC1=C(C#N)C(Nc2ccc(C)cn2)(C(F)(F)F)C(=O)N1 (stereo unspecified)	13	/	-2	1
Cc1nc(SCC(=O)N2CCN(c3ccccc3)CC2)c2oc3ccccc3c2n1	35*	46	-4	0
O=C(CSc1ncnc2ccccc12)Nc1ccc(N2CCOCC2)cc1	-6	3	6	4
CCCCN1CC(O)=C(c2nc3ccccc3[nH]2)C1=N	30*	1	2	4
Cc1ncoc1C(=O)Nc1cccc(Cl)c1C	8	-9	6	-6
O=C(c1ccco1)N1CCN(C(=O)C2CCCc3c2[nH]c2ccc(Cl)cc32)CC1 (stereo unspecified)	23	15	0	-6
COc1cccc(C(=O)Nc2cccc(-c3nnc(-c4ccccc4)o3)c2)c1	/	27	/	/
O=C(c1sc2ccccc2c1Cl)N1CCN(c2ccc(F)cc2)CC1	45*	/	-21	7
O=C(NC1CCCCC1)C(c1ccc2ncccc2c1)N(Cc1ccc(F)cc1)C(=O)c1cccs1 (stereo unspecified)	-5	/	-2	-9
Cc1ccc(S(=O)(=O)CC(=O)Nc2nc(-c3ccccc3)cs2)cc1	63*	/	-9	-13
COc1cc(OC)cc(C(C)=O)c1	0	-3	-2	-6
SMILES	PostGolgi ctrl	Ecoli tolC	Ecoli WT expand	PostGolgi yeast
CS(=O)(=O)N(CCc1ccccc1)CC(=O)NCc1ccccn1	7	-5	-1	3
CCc1cc2c(=O)n(CC)c(SC(C)C(=O)Nc3c(C)n(C)n(-c4ccccc4)c3=O)nc2s1 (stereo unspecified)	4	/	-1	0
COc1ccc(-c2nc(N)nc(C)c2Oc2ccccc2Br)c(O)c1	79*	35	5	56*
CCOC(=O)CCSc1nnc(-c2cccnc2)n1-c1ccccc1OC	6	-17	-3	-4
COC(=O)CN1C(=O)Nc2ccc(Br)cc2C1c1ccccc1Cl (stereo unspecified)	33*	/	-2	-9
CC(=O)NCCn1c(SCc2ccc(C)cc2)nc2ccccc2c1=O	34*	/	-9	3
Cc1cccnc1Nc1nc(-c2ccc(O)c(O)c2)cs1	83*	/	23	-1
CCCCOC(=O)c1ccc(NC(=O)c2cnccn2)cc1	10	5	2	4
CCN1CCCC1CN(Cc1cc2cc(C)ccc2[nH]c1=O)C(=O)Nc1ccccc1OC (stereo unspecified)	34*	-12	6	7
CCn1c(Cc2ccc(OC)cc2)nnc1SCC(=O)Nc1cccc(C(=O)OC)c1	10	6	1	-7

Screening results: PubChem BioAssay, SRMLSC
